Each structure is given as a SMILES string. Where only a bound is given, the exact number is not on record here.

Series [1] in a line: Dissociation constant, pKa of the compound. It is filed as physicochemical.
Series [2] is described as follows: Displacement of [3H]gabapentin from alpha2-delta calcium channel in pig brain. On the set-up: species or system Sus scrofa. Summed up: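 Competition binding of [3H]gabapentin to partially purified pig forebrain membranes. IC50, in nM, is the concentration giving half-maximal inhibition of specific [3H]gabapentin binding.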

Turning to `NCC1(CC(=O)O)CCCCC1` [GABAPENTIN], the pKa (in general, the pH at which an ionisable group is half protonated) in series [1] is 4.1. Further, the IC50 (in general, the midpoint of a concentration-inhibition curve) in series [2] came out at 87 nM.
Regarding `NCC1(Cc2nnn[nH]2)CCCCC1`, the concentration for half-maximal inhibition (IC50) in series [2] was 100 nM.
In series [1], `CC(C)CC(CN)c1nnn[nH]1` (stereo not given) displayed a pKa of 3.74. In addition, in series [2], the IC50 was determined as 170 nM.
As to `Cn1nnnc1CC1(CN)CCCCC1`, the IC50 in series [2] was over 10000 nM.
In series [1], `NCC1(Cc2noc(=O)[nH]2)CCCCC1` returned a pKa of 5.24.
For `NCC1(Cc2nnn[nH]2)CCCCCC1`, the IC50 in series [2] is 100 nM.
For the molecule `NCC1(Cc2n[nH]c(=O)o2)CCCCC1`, the pKa in series [1] came to 7.18. Moreover, the IC50 in series [2] is over 10000 nM.

The record behind these values is ChEMBL document CHEMBL1141456, “Ca2+ channel alpha2-delta ligands for the treatment of neuropathic pain” (J Med Chem, 2007).
